Experimental data: ChEMBL document CHEMBL4270643, “Structure-based drug design: Synthesis and biological evaluation of quinazolin-4-amine derivatives as selective Aurora A kinase inhibitors” (Eur J Med Chem, 2018); call rule not given here

Experiments:
Aurora kinase A = target: T1, Aurora kinase A (Homo sapiens, UniProt O14965); test: Inhibition of Aurora A (unknown origin) using FAM-labelled peptide as substrate pretreated for 10 mins followed by substrate addition and measured after 60 mins by fluorescence assay
T1 sequence (O14965 whole entry): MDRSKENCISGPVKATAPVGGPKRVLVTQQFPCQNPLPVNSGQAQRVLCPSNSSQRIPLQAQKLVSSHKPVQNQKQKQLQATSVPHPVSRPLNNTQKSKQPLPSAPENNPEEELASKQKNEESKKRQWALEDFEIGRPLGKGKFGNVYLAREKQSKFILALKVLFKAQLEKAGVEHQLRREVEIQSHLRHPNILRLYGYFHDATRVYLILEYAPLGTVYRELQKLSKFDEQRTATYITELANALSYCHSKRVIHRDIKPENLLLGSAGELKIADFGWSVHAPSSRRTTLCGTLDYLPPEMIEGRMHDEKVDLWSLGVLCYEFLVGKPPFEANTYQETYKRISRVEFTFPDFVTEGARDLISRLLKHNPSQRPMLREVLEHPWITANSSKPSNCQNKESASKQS
Procedure, shortened: (§1)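 Kinase IC50 values are the mean of at least two independent experiments; selectivity is the Aurora A/B ratio of these IC50s.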

Aurora kinase B = Aurora kinase B (Homo sapiens, UniProt Q96GD4); test: Inhibition of Aurora B (unknown origin) using FAM-labelled peptide as substrate pretreated for 10 mins followed by substrate addition and measured after 60 mins by fluorescence assay; procedure, shortened: as §1
Aurora kinase B, sequence (Q96GD4 whole entry): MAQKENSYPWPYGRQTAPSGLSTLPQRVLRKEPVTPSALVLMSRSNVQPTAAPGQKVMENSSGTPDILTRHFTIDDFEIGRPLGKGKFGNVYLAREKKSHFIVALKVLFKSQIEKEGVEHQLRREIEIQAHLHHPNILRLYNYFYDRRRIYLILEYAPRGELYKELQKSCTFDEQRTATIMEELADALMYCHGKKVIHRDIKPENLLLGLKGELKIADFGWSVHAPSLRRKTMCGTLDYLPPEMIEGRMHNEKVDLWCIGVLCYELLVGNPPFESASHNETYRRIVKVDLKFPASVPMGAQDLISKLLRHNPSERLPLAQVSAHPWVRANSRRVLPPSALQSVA

MOLT-4 = test: Antiproliferative activity against human MOLT4 cells after 48 hrs by CCK8 assay; type: functional, cell-based
K562 = test: Antiproliferative activity against human K562 cells after 48 hrs by CCK8 assay; type: functional, cell-based
MDA-MB-231 = test: Antiproliferative activity against human MDA-MB-231 cells after 48 hrs by CCK8 assay; type: functional, cell-based; conditions: MDA-MB-231, 48 h
MCF7 = test: Antiproliferative activity against human MCF7 cells after 48 hrs by CCK8 assay; type: functional, cell-based
HeLa = test: Antiproliferative activity against human HeLa cells after 48 hrs by CCK8 assay; type: functional, cell-based
DU-145 = test: Antiproliferative activity against human DU145 cells after 48 hrs by CCK8 assay; type: functional, cell-based; conditions: DU-145, 48 h
SK-BR-3 = test: Antiproliferative activity against human SKBR3 cells after 48 hrs by CCK8 assay; type: functional, cell-based
Homo sapiens = species on record: Homo sapiens; test: Selectivity ratio of IC50 for Aurora B (unknown origin) to IC50 for Aurora A (unknown origin)
[1] = Homo sapiens, MOLT-4, 48 h, read-out: IC50
[2] = Homo sapiens, K562, 48 h, read-out: IC50
[3] = Homo sapiens, MCF7, 48 h, read-out: IC50
[4] = Homo sapiens, HeLa, 48 h, read-out: IC50
[5] = Homo sapiens, SK-BR-3, 48 h, read-out: IC50

SMILES | IC50 (Aurora kinase A) [µM] | IC50 (Aurora kinase B) [µM] | IC50 (MOLT-4; [1]) [µM] | IC50 (K562; [2]) [µM] | IC50 (MDA-MB-231) [µM] | IC50 (MCF7; [3]) [µM] | IC50 (HeLa; [4]) [µM] | IC50 (DU-145) [µM] | IC50 (SK-BR-3; [5]) [µM] | Ratio IC50 (Homo sapiens) | IC50 (K562; k562) | IC50 (MCF7; mcf7) | IC50 (SK-BR-3; sk-br-3) | IC50 (HeLa; hela) | IC50 (MOLT-4; molt-4)
Cc1cc(Nc2nc(-c3ccccc3)nc3ccccc23)[nH]n1 | 0.028 | 0.858 |  |  |  |  |  |  |  |  |  |  |  |  | 
CN1CCN(c2ccc3c(Nc4cc[nH]n4)nc(-c4ccccc4)nc3c2)CC1 | 5.95 | 14.4 |  | 6.75 | 3.98 | 7.88 | 7.85 | 5.27 | 6.12 | 2.4 |  |  |  |  | 
COc1cccc2c(Nc3cc(C)[nH]n3)nc(-c3ccccc3)nc12 | 0.025 | 0.547 | 2.86 | 2.3 | 1.9 | 4.17 | 0.817 | 6.36 | 1.85 | 21 |  |  |  |  | 
Cc1cc(Nc2nc(Cc3ccccc3)nc3ccccc23)n[nH]1 | 0.069 | 1.27 | 5.79 | 2.29 | 3.12 | 13.3 | 1.52 | 4.44 | 9.1 | 18 |  |  |  |  | 
Cc1cc(Nc2nc(-c3ccccc3)nc3c([N+](=O)[O-])cccc23)n[nH]1 | 0.174 | 4.59 | 6.48 | 6.43 | 3.47 | 4.53 | 2.46 | 6.62 | 4.59 | 26 |  |  |  |  | 
COc1cccc2c(Nc3cc(C)[nH]n3)nc(Cc3ccccc3)nc12 | 0.041 | 0.893 | 4.81 | 1.44 | 2.62 | 6.28 | 1.45 | > 10 | 2.72 | 22 |  |  |  |  | 
COc1cccc(OC)c1C(=O)c1nc(Nc2cc(C)[nH]n2)c2ccc(N3CCC(C(=O)OC(C)(C)C)CC3)cc2n1 | 0.217 | > 60 |  | 0.373 | 1.38 | 1.51 | 0.526 | 3.61 | 2.75 | > 276 |  |  |  |  | 
Cc1cc(Nc2nc(-c3ccccc3)nc3cc(N4CCN(C)CC4)ccc23)n[nH]1 | 0.01 | 0.27 | 0.149 | 0.191 | 0.142 | 0.654 | 0.179 | 0.409 | 2.49 | 30 |  |  |  |  | 
Cc1cc(Nc2nc(C(C)C)nc3ccccc23)n[nH]1 | 0.103 | 1.15 |  | 3.92 | 4.8 | 10.7 | 2.81 | 7.43 | 11.9 | 11 |  |  |  |  | 

More lines, now with the values ahead:

IC50 (Aurora kinase A) [µM] | IC50 (Aurora kinase B) [µM] | IC50 (MOLT-4; [1]) [µM] | IC50 (K562; [2]) [µM] | IC50 (MDA-MB-231) [µM] | IC50 (MCF7; [3]) [µM] | IC50 (HeLa; [4]) [µM] | IC50 (DU-145) [µM] | IC50 (SK-BR-3; [5]) [µM] | Ratio IC50 (Homo sapiens) | IC50 (K562; k562) | IC50 (MCF7; mcf7) | IC50 (SK-BR-3; sk-br-3) | IC50 (HeLa; hela) | IC50 (MOLT-4; molt-4) | SMILES
 |  | 5.15 | 2.99 | 2.88 | 6.16 | 0.883 | 7.99 | 2.54 | 30 |  |  |  |  |  | Cc1cc(Nc2nc(-c3ccccc3)nc3ccccc23)n[nH]1
0.744 | > 100 |  |  | 12.3 |  | > 30 | 12.5 |  | > 134 | Not Active | Not Active | Not Active |  |  | COc1ccc(C(=O)c2nc(Nc3cc(C)[nH]n3)c3ccc(Cl)cc3n2)cc1
0.034 | 0.773 | 1.2 | 2.12 | 1.32 | 3.6 | 1.31 | 4.73 | 2.03 | 22 |  |  |  |  |  | COc1ccc2c(Nc3cc(C)[nH]n3)nc(-c3ccccc3)nc2c1
1.3 | > 100 |  |  | > 30 |  |  | 16 |  | > 77 | Not Active | Not Active | Not Active | Not Active |  | Cc1ccc(C(=O)c2nc(Nc3cc(C)[nH]n3)c3ccc(Cl)cc3n2)cc1
0.132 |  |  |  | > 30 | > 30 | > 30 | > 30 |  |  | Not Active |  | Not Active |  | Not Active | Cc1cc(Nc2nc(-c3ccccc3)nc3cc(Cl)ccc23)n[nH]1
0.072 | 6.28 |  | > 30 | 11.2 | > 30 | 9.7 | > 30 | 10.7 | 88 |  |  |  |  | Not Active | Cc1cc(Nc2nc(-c3ccccc3)nc3cc(F)ccc23)n[nH]1
0.006 | 0.127 | 2.2 | 5.52 | 10.5 | 6.04 | 1.86 | 21.5 | 16.3 | 20 |  |  |  |  |  | Cc1cc(Nc2nc(-c3ccccc3)nc3cc(N4CCC(C(=O)O)CC4)ccc23)n[nH]1
0.188 | 11.5 | 8.82 | > 30 | 17 | > 30 | 5.22 | > 30 | 14.7 | 61 |  |  |  |  |  | Cc1cc(Nc2nc(C(=O)c3ccccc3)nc3ccccc23)n[nH]1
0.128 | 5.07 | 10.4 | 15 | 11 | > 30 | 3.75 | 10.4 | 7.15 | 40 |  |  |  |  |  | Cc1cc(Nc2nc(-c3ccc4ccccc4c3)nc3ccccc23)n[nH]1
0.325 | > 100 |  | 12 | 9.83 | > 30 | 10.1 | 7.36 | 8.86 | > 308 |  |  |  |  |  | Cc1cc(Nc2nc(-c3ccccc3)nc3cc([N+](=O)[O-])ccc23)n[nH]1
